Measured values taken from ChEMBL document CHEMBL3576847, “Discovery of 1-(3,3-dimethylbutyl)-3-(2-fluoro-4-methyl-5-(7-methyl-2-(methylamino)pyrido[2,3-d]pyrimidin-6-yl)phenyl)urea (LY3009120) as a pan-RAF inhibitor with minimal paradoxical activation and activity against BRAF or RAS mutant tumor cells” (J Med Chem, 2015).
Converted amounts (≈) assume the structure as drawn. The source made the active and inactive calls. No cut-off for these calls is given here.

Columns and labels:
[1] = target: T1, Serine/threonine-protein kinase B-raf (Homo sapiens, UniProt P15056, V600E); test: Inhibition of recombinant BRAF V600E mutant (unknown origin) assessed as ADP formation measured for 5 hrs by pyruvate kinase/lactate dehydrogenase coupled assay in presence of ATP, MEK1, NADH
T1 sequence (P15056 2-766 V600E limits assumed): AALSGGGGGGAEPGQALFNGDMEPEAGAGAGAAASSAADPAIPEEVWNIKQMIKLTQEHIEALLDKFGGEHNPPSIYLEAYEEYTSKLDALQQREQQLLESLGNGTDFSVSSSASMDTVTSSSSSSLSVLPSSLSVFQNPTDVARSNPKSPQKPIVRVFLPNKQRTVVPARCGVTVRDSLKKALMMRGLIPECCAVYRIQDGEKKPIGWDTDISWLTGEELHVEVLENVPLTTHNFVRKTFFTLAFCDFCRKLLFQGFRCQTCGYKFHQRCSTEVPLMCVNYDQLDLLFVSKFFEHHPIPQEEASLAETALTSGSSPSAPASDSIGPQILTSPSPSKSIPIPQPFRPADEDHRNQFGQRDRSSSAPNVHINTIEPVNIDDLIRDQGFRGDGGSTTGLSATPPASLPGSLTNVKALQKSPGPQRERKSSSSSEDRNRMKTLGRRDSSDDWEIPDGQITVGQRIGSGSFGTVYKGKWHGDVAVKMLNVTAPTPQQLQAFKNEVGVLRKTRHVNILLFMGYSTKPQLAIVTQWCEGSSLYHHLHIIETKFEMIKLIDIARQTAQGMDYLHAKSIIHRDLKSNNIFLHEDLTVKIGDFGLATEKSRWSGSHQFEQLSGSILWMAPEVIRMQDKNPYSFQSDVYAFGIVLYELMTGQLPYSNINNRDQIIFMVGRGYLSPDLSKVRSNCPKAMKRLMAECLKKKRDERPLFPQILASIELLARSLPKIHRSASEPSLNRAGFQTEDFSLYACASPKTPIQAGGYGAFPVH

[2] = target: Serine/threonine-protein kinase B-raf (Homo sapiens, UniProt P15056); test: Inhibition of wild type BRAF (unknown origin) assessed as ADP formation measured for 5 hrs by pyruvate kinase/lactate dehydrogenase coupled assay in presence of ATP, MEK1, NADH
Chain of Serine/threonine-protein kinase B-raf (Homo sapiens, UniProt P15056) (P15056 whole entry): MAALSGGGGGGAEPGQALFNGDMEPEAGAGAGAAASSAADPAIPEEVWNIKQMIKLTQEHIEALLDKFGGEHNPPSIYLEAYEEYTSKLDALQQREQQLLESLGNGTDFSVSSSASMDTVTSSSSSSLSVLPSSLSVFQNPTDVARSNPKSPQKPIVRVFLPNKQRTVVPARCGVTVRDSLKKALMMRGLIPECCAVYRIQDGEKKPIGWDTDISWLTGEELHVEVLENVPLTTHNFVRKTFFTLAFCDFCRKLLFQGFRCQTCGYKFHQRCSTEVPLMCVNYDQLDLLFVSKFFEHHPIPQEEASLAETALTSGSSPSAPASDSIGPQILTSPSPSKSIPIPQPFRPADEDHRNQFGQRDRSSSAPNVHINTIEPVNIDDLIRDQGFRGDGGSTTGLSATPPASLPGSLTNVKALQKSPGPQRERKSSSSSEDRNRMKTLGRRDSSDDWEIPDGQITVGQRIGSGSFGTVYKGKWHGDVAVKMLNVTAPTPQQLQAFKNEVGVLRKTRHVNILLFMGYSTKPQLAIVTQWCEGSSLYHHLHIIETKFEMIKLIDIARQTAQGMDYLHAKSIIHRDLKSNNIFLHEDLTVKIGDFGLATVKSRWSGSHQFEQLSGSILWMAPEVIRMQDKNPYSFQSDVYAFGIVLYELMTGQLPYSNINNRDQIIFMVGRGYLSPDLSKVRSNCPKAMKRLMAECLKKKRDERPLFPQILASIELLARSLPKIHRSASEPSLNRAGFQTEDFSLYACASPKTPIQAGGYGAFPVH

[3] = target: RAF proto-oncogene serine/threonine-protein kinase (Homo sapiens, UniProt P04049); test: Inhibition of wild type CRAF (unknown origin) assessed as ADP formation measured for 5 hrs by pyruvate kinase/lactate dehydrogenase coupled assay in presence of ATP, MEK1, PEP, NADH
Chain of RAF proto-oncogene serine/threonine-protein kinase (P04049 whole entry): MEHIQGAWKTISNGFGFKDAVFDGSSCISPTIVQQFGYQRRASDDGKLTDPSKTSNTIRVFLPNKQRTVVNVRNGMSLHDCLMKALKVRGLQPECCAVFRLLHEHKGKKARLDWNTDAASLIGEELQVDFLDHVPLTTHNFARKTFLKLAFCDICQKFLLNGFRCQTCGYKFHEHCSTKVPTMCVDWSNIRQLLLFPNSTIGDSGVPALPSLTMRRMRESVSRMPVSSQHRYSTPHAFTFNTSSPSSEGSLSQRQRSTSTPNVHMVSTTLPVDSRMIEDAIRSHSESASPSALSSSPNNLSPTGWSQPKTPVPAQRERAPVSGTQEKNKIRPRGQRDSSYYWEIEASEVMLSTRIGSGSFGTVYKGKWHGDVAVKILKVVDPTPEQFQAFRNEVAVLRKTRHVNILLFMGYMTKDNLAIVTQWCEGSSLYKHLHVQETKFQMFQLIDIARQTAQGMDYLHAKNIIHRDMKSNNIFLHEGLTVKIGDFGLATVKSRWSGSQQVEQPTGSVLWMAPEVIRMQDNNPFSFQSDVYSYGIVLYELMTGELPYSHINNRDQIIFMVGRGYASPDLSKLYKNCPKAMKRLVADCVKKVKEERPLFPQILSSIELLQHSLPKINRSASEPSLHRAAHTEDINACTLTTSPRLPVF

[4] = target: T1, Serine/threonine-protein kinase B-raf; test: Inhibition of BRAF V600E mutant in human A375 cells assessed as inhibition of ERK phosphorylation measured after 72 hrs by ELISA assay; format: cell-based, A-375
[5] = target: GTPase KRas (Homo sapiens, UniProt P01116, G13D); test: Inhibition of KRAS G13D mutant in human HCT116 cells assessed as inhibition of ERK phosphorylation by ELISA; format: cell-based, HCT-116
Chain of GTPase KRas (P01116 whole entry G13D): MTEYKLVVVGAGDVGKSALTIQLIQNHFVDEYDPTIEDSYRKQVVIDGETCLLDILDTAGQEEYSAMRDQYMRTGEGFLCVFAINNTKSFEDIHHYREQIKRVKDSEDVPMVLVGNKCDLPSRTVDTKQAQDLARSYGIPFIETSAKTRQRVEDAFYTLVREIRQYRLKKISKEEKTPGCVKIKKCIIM
Procedure, shortened: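 HCT116 cells (KRAS G13D, BRAF WT; RAF signalling via CRAF) were treated with compound, and the change in cellular phospho-ERK was measured. IC50 was taken as the concentration inhibiting phospho-ERK.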

[6] = target: Vascular endothelial growth factor receptor 2 (Homo sapiens, UniProt P35968); test: Inhibition of KDR (unknown origin)
Chain of Vascular endothelial growth factor receptor 2 (P35968 whole entry): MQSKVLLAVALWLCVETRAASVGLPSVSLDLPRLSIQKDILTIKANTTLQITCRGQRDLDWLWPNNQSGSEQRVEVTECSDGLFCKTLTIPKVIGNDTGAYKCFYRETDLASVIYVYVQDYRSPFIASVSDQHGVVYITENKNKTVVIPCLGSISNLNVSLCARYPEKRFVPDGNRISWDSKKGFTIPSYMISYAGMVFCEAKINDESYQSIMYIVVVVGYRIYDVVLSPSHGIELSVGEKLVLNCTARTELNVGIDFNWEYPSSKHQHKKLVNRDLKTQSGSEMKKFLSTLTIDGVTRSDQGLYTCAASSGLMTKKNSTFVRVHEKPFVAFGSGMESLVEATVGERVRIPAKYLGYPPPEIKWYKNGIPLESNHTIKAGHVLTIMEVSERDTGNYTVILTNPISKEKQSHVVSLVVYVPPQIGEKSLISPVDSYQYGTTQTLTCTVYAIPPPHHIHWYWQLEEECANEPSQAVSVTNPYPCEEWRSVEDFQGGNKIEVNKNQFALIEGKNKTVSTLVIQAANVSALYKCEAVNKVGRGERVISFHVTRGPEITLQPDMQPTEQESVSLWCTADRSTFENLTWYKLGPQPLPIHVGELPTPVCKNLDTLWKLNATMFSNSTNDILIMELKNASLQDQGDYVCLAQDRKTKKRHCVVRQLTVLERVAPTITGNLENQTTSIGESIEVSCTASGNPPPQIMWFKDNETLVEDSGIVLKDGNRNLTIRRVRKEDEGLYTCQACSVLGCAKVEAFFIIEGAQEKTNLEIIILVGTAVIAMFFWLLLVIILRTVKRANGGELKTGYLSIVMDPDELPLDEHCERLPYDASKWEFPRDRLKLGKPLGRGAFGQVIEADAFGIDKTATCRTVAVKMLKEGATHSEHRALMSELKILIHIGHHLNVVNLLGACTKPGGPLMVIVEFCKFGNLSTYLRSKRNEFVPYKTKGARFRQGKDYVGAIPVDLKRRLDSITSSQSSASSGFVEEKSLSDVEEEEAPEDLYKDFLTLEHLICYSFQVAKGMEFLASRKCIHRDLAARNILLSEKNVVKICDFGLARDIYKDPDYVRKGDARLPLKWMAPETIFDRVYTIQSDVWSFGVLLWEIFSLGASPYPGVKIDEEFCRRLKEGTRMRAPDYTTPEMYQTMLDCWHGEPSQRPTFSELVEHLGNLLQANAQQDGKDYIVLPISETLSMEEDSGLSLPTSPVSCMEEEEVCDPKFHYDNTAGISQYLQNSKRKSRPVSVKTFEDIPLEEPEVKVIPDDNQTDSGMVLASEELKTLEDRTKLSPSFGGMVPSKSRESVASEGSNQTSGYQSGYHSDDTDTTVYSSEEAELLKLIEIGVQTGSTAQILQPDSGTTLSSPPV

[7] = target: Dual specificity mitogen-activated protein kinase kinase; MEK1/2 (Homo sapiens, UniProt P36507+Q02750); test: Inhibition of MEK (unknown origin)
[8] = test system: A-375; test: cells; conditions: Homo sapiens, A-375, 72 h
[9] = test system: HCT-116; test: cells; conditions: Homo sapiens, HCT-116, 67 h
[10] = target: Serine/threonine-protein kinase A-Raf (Homo sapiens, UniProt P10398); test: Competitive binding affinity to ARAF in human A375 cells after 15 mins in presence of ATP analogue; format: cell-based, A-375
Chain of Serine/threonine-protein kinase A-Raf (P10398 whole entry): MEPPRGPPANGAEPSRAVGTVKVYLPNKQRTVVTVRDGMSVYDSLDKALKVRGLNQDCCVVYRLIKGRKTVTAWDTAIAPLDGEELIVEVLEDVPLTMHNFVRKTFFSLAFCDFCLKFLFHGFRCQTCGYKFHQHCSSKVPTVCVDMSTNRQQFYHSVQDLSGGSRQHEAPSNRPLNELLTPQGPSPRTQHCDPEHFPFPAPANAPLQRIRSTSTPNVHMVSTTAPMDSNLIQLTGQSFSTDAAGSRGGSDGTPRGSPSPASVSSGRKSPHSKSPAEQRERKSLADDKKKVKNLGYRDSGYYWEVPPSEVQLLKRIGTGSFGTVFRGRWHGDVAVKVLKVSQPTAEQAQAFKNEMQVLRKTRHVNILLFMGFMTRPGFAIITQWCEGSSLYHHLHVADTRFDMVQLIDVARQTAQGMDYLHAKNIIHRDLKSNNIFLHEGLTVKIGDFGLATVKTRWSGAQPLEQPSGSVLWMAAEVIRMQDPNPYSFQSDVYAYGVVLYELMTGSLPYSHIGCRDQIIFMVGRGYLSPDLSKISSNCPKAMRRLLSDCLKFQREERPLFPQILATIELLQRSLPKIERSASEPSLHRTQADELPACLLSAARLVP

[11] = Oral bioavailability in rat administered as suspension; format: ADME, organism-based; conditions: in vivo
[12] = Clearance in iv dosed rat administered as suspension; format: ADME, organism-based; conditions: in vivo
[13] = Paradoxical activation of RAS/RAF/MEK signaling pathway in human HCT116 cells expressing wild type BRAF assessed as ERK phosphorylation at 0.34 to 20000 nM; format: cell-based; conditions: HCT-116
[14] = Clearance in po dosed rat administered as suspension; format: ADME, organism-based; conditions: in vivo
[15] = Clearance in po dosed dog administered as suspension; format: ADME, organism-based, Canis lupus familiaris; conditions: in vivo
[16] = Oral bioavailability in dog administered as suspension; format: ADME, organism-based, Canis lupus familiaris; conditions: in vivo
[17] = Solubility of the compound in simulated fed intestinal fluid; format: ADME
[18] = Solubility of the compound in simulated fasted intestinal fluid; format: ADME
[19] = test system: Mus musculus; test: In vivo inhibition of BRAF V600E mutant in human A375 cells xenografted in po dosed athymic nu/nu mouse assessed as inhibition of ERK phosphorylation after 2 hrs by ELISA; format: functional; conditions: A-375, po
[20] = test system: Mus musculus; test: In vivo inhibition of BRAF V600E mutant in human A375 cells xenografted in po dosed athymic nu/nu mouse assessed as plasma concentration required to inhibit ERK phosphorylation by 50% after 2 hrs by ELISA; format: functional, A-375
[21] = test system: Mus musculus; test: In vivo inhibition of BRAF V600E mutant in human A375 cells xenografted in po dosed athymic nu/nu mouse assessed as plasma concentration required to inhibit ERK phosphorylation by 80% after 2 hrs by ELISA; format: functional, A-375
[22] = test system: Mus musculus; test: Toxicity in athymic nu/nu mouse xenografted with human HT-29 cells assessed as body weight loss at 10 to 20 mg/kg, po bid administered for 28 days; format: organism-based; conditions: in vivo, 672 h
Procedure, shortened: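 HT-29 (BRAF V600E) xenograft mice dosed orally for 28 days; body weight loss monitored.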

[23] = species on record: Rattus norvegicus; test: Toxicity in rat assessed as inflammation; format: organism-based; conditions: in vivo
[24] = species on record: Rattus norvegicus; test: Toxicity in rat assessed as hyperbilirubinemia; format: organism-based; conditions: in vivo
[25] = species on record: Rattus norvegicus; test: Toxicity in rat assessed as skeletal muscle degeneration; format: organism-based; conditions: in vivo
[26] = species on record: Rattus norvegicus; test: Toxicity in rat assessed as bone marrow hypocellularity; format: organism-based; conditions: in vivo
[27] = species on record: Canis familiaris; test: Toxicity in dog assessed as inflammation; format: organism-based, Canis lupus familiaris; conditions: in vivo
[28] = species on record: Canis familiaris; test: Toxicity in dog assessed as hyperbilirubinemia; format: organism-based, Canis lupus familiaris; conditions: in vivo
[29] = species on record: Canis familiaris; test: Toxicity in dog assessed as skeletal muscle degeneration; format: organism-based, Canis lupus familiaris; conditions: in vivo
[30] = species on record: Canis familiaris; test: Toxicity in dog assessed as bone marrow hypocellularity; format: organism-based, Canis lupus familiaris; conditions: in vivo
[31] = test system: Mus musculus; test: In vivo inhibition of BRAF V600E mutant in human HT-29 cells xenografted in athymic nu/nu mouse assessed as inhibition of ERK phosphorylation at 10 to 20 mg/kg, po bid administered for 28 days by Western blot analysis; format: functional, organism-based
Procedure, shortened: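 HT-29 (BRAF V600E) xenografts in mice, oral dosing for 28 days; after dosing, tumors from individual animals analysed for phospho-ERK by Western blot.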

[32] = test system: Mus musculus; test: In vivo inhibition of BRAF V600E mutant in human HT-29 cells xenografted in po dosed athymic nu/nu mouse assessed as inhibition of ERK phosphorylation administered as bid for 28 days by Western blot

CNc1ncc2cc(-c3ccc(F)c(NC(=O)NCCC(C)(C)C)c3)c(C)nc2n1
IC50 [1]: 7.6 nM
IC50 [2]: 18 nM
IC50 [3]: 2.8 nM
IC50 [4]: 110 nM
IC50 [5]: 48 nM
IC50 [6]: 750 nM
IC50 [7]: > 20000 nM
IC50 [8]: 26 nM
IC50 [9]: 280 nM

CC(C)(C)c1nc(-c2cccc(NS(=O)(=O)c3c(F)cccc3F)c2F)c(-c2ccnc(N)n2)s1 [DABRAFENIB]
IC50 [5]: 5880 nM
IC50 [10]: 26 nM

CNc1cc2nc(C)c(-c3cc(NC(=O)NCCC(C)(C)C)ccc3C)cc2cn1
IC50 [1]: 4.3 nM
IC50 [2]: 27 nM
IC50 [3]: 6.7 nM
IC50 [4]: 140 nM
IC50 [5]: 270 nM
IC50 [7]: > 20000 nM
IC50 [8]: 35 nM
IC50 [9]: 510 nM

Cc1cc(F)c(NC(=O)NCCC(C)(C)C)cc1-c1cc2cnc(N)nc2nc1C
IC50 [1]: 7.9 nM
IC50 [6]: 540 nM
IC50 [8]: 33 nM
IC50 [9]: 190 nM

CNc1cc2nc(C)c(-c3cc(NC(=O)NCCC(C)(C)C)c(F)cc3C)cc2cn1
IC50 [1]: 18 nM
IC50 [2]: 28 nM
IC50 [3]: 5.6 nM
IC50 [4]: 47 nM
IC50 [5]: 120 nM
IC50 [6]: 170 nM
IC50 [7]: 5900 nM
bioavailability [11]: 30%
clearance [12]: 3.36 mL/min/kg
IC50 [8]: 11 nM
IC50 [9]: 320 nM

CCCS(=O)(=O)Nc1ccc(F)c(C(=O)c2c[nH]c3ncc(-c4ccc(Cl)cc4)cc23)c1F [VEMURAFENIB]
IC50 [5]: 16600 nM
IC50 [6]: 360 nM
IC50 [7]: 1500 nM
IC50 [10]: 950 nM
Activity [13]: Active
IC50 [8]: 170 nM
IC50 [9]: > 10000 nM

CCn1c(=O)c(-c2cc(NC(=O)NCCC(C)(C)C)c(F)cc2C)cc2cnc(NC)cc21
IC50 [1]: 4.2 nM
IC50 [2]: 11 nM
IC50 [3]: 5.2 nM
IC50 [4]: 40 nM
IC50 [5]: 120 nM
IC50 [6]: 25 nM
IC50 [7]: 2500 nM
IC50 [8]: 34 nM
IC50 [9]: 130 nM

CNc1cc2c(cn1)cc(-c1ccc(F)c(NC(=O)Nc3cc(C(C)(C)C)no3)c1)c(=O)n2[C@H]1CCOC1
IC50 [1]: 1 nM
IC50 [2]: 18 nM
IC50 [3]: 3.1 nM
IC50 [4]: 6.8 nM
IC50 [5]: 57 nM
IC50 [6]: 0.46 nM
IC50 [7]: 2900 nM
CL/F [14]: 50 mL/min/kg
CL/F [15]: 6 mL/min/kg
bioavailability [11]: < 10%
bioavailability [16]: < 10%
solubility [17]: 2 µg/mL (≈ 3.84 µM)
solubility [18]: 1 µg/mL (≈ 1.92 µM)
IC50 [8]: 6.1 nM
IC50 [9]: 32 nM

CNc1cc2nc(C)c(-c3ccc(F)c(NC(=O)NCCC(C)(C)C)c3)cc2cn1
IC50 [1]: 3 nM
IC50 [2]: 8.4 nM
IC50 [3]: 1.6 nM
IC50 [4]: 82 nM
IC50 [5]: 46 nM
IC50 [6]: 33 nM
IC50 [7]: > 20000 nM
IC50 [8]: 40 nM
IC50 [9]: 160 nM

CNc1ncc2cc(-c3cc(NC(=O)NCCC(C)(C)C)c(F)cc3C)cnc2n1
IC50 [1]: 2 nM
IC50 [2]: 4.4 nM
IC50 [3]: 1.2 nM
IC50 [4]: 27 nM
IC50 [5]: 16 nM
IC50 [6]: 1900 nM
IC50 [7]: > 20000 nM
IC50 [8]: 18 nM
IC50 [9]: 110 nM

CCn1c(=O)c(-c2ccc(F)c(NC(=O)Nc3cc(C(C)(C)C)no3)c2)cc2cnc(NC)cc21
IC50 [1]: 1.2 nM
IC50 [2]: 10 nM
IC50 [3]: 2.9 nM
IC50 [4]: 96 nM
IC50 [5]: 91 nM
IC50 [6]: 1.9 nM
IC50 [7]: 4000 nM
CL/F [14]: 13 mL/min/kg
CL/F [15]: 14 mL/min/kg
bioavailability [11]: 28%
bioavailability [16]: 69%
solubility [17]: 310 µg/mL (≈ 648 µM)
solubility [18]: 41 µg/mL (≈ 85.7 µM)
ED50 [19]: 10.4 mg/kg
ED80 [19]: 20.5 mg/kg
INH [20]: 167 ng/mL
INH [21]: 843 ng/mL
Activity [22]: Non-toxic
Activity [23]: Toxic
Activity [24]: Toxic
Activity [25]: Toxic
Activity [26]: Toxic
Activity [27]: Toxic
Activity [28]: Toxic
Activity [29]: Toxic
Activity [30]: Toxic
inhibition [31]: Active
IC50 [8]: 56 nM
IC50 [9]: 160 nM
inhibition [32]: Dose-dependent effect
